Here are results for one molecule from ChEMBL document CHEMBL5653617, “Inhibition of BRD4 attenuates tumor cell self-renewal and suppresses stem cell signaling in MYC driven medulloblastoma” (Oncotarget, 2014).

The source made the active and inactive calls.

Experiment [1] addresses Bromodomain-containing protein 4 (Homo sapiens) (UniProt O60885). Conditions: D425 Med, dose 300.0 nM.
The target is the same in experiment [2]. The note with it: UW228, dose 300.0 nM.
Experiment [3] deals with Daoy. Put plainly: Downregulation of IFRD1 gene expression in human Daoy cells at 300 nM by GSEA method. The experiment is classed as functional, cell-based. An outline of the steps:
(§1)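 Daoy cells treated with DMSO or 300 nM drug. RNA extracted and hybridized to Affymetrix HG-ST2.0 arrays. Analysis in R/Bioconductor with gene set enrichment analysis. Regulated transcripts defined as p < 0.05, FDR < 0.05, fold change < 0.67 (down) or > 1.5 (up).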

The subject of the next experiment is D283 Med. As to the kind of experiment: Induction of cell cycle arrest in human D283 Med cells assessed as S phase cells at 300 nM incubated for 48 hrs by flow cytometry analysis (reference value: 19.88 +/- 1.26 %). The experiment is classed as functional.
Experiment [4] relates to Daoy. As to the kind of experiment: Antiproliferative activity in human Daoy cells assessed as inhibition of cell growth measured upto 120 hrs by xCELLigence system. The experiment is classed as functional, cell-based. Conditions: dose 0.1-1 µM. The gist of the method: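 Real-time impedance growth monitoring (xCELLigence, E-Plate 96). 1000 cells/well plated, DMSO or drug at varying concentrations added 24 h later, growth recorded continuously over time.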

Another experiment has as its system D458 Med. As to the kind of experiment: Inhibition of colony formation in human D458 Med cells at 100 to 300 nM incubated for 8 to 11 days by NBT staining based methyl cellulose colony growth assay. It is filed as functional, cell-based. Conditions: dose 100-300 nM, time 8-11 day. The gist of the method: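 500 cells/well suspended in DMEM with methyl cellulose (1.3% final) containing 150 or 300 nM drug or DMSO, plated in triplicate. Colonies formed over 8–11 days, then stained with NBT (1 mg/ml) for 24 h at 37 °C. Colonies of ≥50 cells counted.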

In experiment [5] the target is Bromodomain-containing protein 4 (Homo sapiens) (UniProt O60885). Conditions: D458 Med, dose 300.0 nM.
In experiment [6] the test system is Daoy. Put plainly: Induction of senescence in human Daoy cells assessed as decrease in phosphorylated RB protein expression at 300 nM by immunoblot analysis. The experiment is classed as functional, cell-based. An outline of the steps: (§2)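 Protein lysates prepared in RIPA buffer with protease inhibitors. Standard western blot with HRP-conjugated secondary antibodies and chemiluminescent detection.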

The test system of the next experiment is Medulloblastoma cell. Put plainly: Antitumor activity against patient-derived Medulloblastoma cells assessed as BrdU incorporation at 300 nM preincubated with compound for 7 days followed by BrdU addition and measured after 2 days by flow cytometry analysis (reference value: 33.3). It is filed as functional, Homo sapiens. Conditions: time 9 day.
Experiment [7] deals with Bromodomain-containing protein 4 (Homo sapiens) (UniProt O60885). Conditions: Daoy, dose 100-300 nM, time 48.0 hrs.
For experiment [8], the system named is Daoy. As to the kind of experiment: Downregulation of MYBL2 gene expression in human Daoy cells at 300 nM by GSEA method. The experiment is classed as functional, cell-based. An outline of the steps:
as §1

Experiment [9] concerns the target Bromodomain-containing protein 4 (Homo sapiens) (UniProt O60885). The note with it: D283 Med, dose 300.0 nM.
Experiment [10] has the same target. The note with it: D458 Med, dose 300.0 nM. The source holds these as a separate data set.
In experiment [11] the test system is Daoy. As to the kind of experiment: Downregulation of BARD1 gene expression in human Daoy cells at 300 nM by GSEA method. The experiment is classed as functional, cell-based. The gist of the method: as §1
Experiment [12] concerns Daoy. Put plainly: Induction of senescence in human Daoy cells assessed as increase in p27 protein expression at 300 nM by immunoblot analysis. It is filed as functional, cell-based. The gist of the method: as §2

On to `Cc1sc2c(c1C)C(c1ccc(Cl)cc1)=N[C@@H](CC(=O)OC(C)(C)C)c1nnc(C)n1-2`, for which the inhibition entry (in [1]; in experiment [2]; in the experiment on D458 Med; in experiment [5]; in experiment [9]; in experiment [10]) was “Active” in each case. The result with Daoy [3], in the experiment with Daoy [6], with Daoy [8], with Daoy [11] and in the experiment on Daoy [12] was Active. The results for the Activity in the experiment on D283 Med, in the experiment with Daoy [4] and in the experiment with Medulloblastoma cell were 14.093%, “Dose-Dependent Effect” and 13.5, respectively. Also, the inhibition result in [7] was “Dose-Dependent Effect”.
